From ChEMBL document CHEMBL1125757, “Design of potent protein kinase inhibitors using the bisubstrate approach” (J Med Chem, 1991) come the findings set out here.

As a reminder, the IC50 is the concentration at which inhibition is half-maximal. The term Ki denotes a dissociation constant, usually derived from enzyme kinetics or from competition with a known ligand. Lower therefore signals tighter binding.

Holding throughout (format): protein assay
The target of test [1] is Protein kinase C (PKC). Nature of the test: Inhibition of protein kinase C (PKC). The method in brief:
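Reaction mix: protein kinase C (0.5 μg), histone IIIS 60 μg/mL, MgCl2 5 mM, CaCl2 0.5 mM, phosphatidylserine 50 μg/mL, diolein 5 μg/mL, [γ-³²P]ATP 10 μM, Tris/HCl pH 7.5, inhibitor at various concentrations. 30 °C for 7 min, stopped with TCA/BSA, precipitated twice, scintillation counting.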

In test [2] the target is T1, cAMP-dependent protein kinase (PKA) (Homo sapiens, UniProt P22694+P17612+P22612). Briefly: Inhibition of cAMP-dependent protein kinase (PKA). The method in brief: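 Protein kinase A (1 μg) with histone IIA 60 μg/mL, MgCl2 5 mM and [γ-³²P]ATP 10 μM (2000-4000 cpm/pmol) in Tris/HCl pH 7.0, inhibitor at various concentrations. 30 °C for 7 min, stopped with 12% TCA plus BSA carrier, reprecipitated, histone ³²P counted by scintillation.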

Test [3] concerns the target T1, cAMP-dependent protein kinase (PKA). Briefly: Displacement of ATP from protein kinase A (PKA). In short, it runs like this:
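ATP-competition kinetics: Lineweaver-Burk plots at several inhibitor concentrations, with Ki taken from a secondary plot of apparent Km versus inhibitor concentration. Radiometric [γ-³²P]ATP phosphorylation assay in Tris/HCl pH 7.0 with MgCl2 5 mM and protein kinase A 1 μg, 30 °C, stopped with trichloroacetic acid. Run in triplicate.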

Test [4] has as its target Protein kinase C (PKC). Briefly: Displacement of ATP from protein kinase C (PKC). The method in brief: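 ATP-competition kinetics: Lineweaver-Burk plots at several inhibitor concentrations, with Ki taken from a secondary plot of apparent Km versus inhibitor concentration. Radiometric [γ-³²P]ATP assay in Tris/HCl pH 7.5 with MgCl2 5 mM, CaCl2 0.5 mM, phosphatidylserine 50 μg/mL, diolein 5 μg/mL and protein kinase C 0.5 μg. Run in triplicate.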

Structures are written as SMILES. Where a SMILES comes first, the peptide text is derived from it. The star is where a group is joined. X1 = CN(C)c1ccc(S(=O)(=O)*)c2ccccc12

Consider `N=C(N)NCCC[C@H](NC(=O)[C@H](CCCNC(=N)N)NC(=O)[C@H](CCCNC(=N)N)NC(=O)[C@H](CCCNC(=N)N)NC(=O)[C@H](CCCNC(=N)N)NC(=O)[C@H](CCCNC(=N)N)NC(=O)[C@H](CO)NC(=O)CCNCCNS(=O)(=O)c1cccc2cnccc12)C(=O)O`, for which the IC50 in test [1] was found to be 0.3 µM; in test [2] it was 0.003 µM. Moreover, the Ki in test [3] is 0.004 µM; in test [4], 0.1 µM.

In the case of `O=S(=O)(c1cccc2cnccc12)N1CCNCC1`, the figures for the IC50 in test [1] and in test [2] were 12 µM and 6 µM, respectively.

As to `COC(=O)CCNCCNS(=O)(=O)c1cccc2cnccc12`, the results for the IC50 in test [1] and in test [2] were 20 µM and 2 µM, respectively.

For the molecule `CC1CNCCN1S(=O)(=O)c1cccc2cnccc12.Cl.Cl` (centres undefined), the IC50 in test [1] worked out at 6 µM. Also, in test [4], the Ki was 6 µM.

For `C[C@H](NC(=O)[C@H](C)NS(=O)(=O)c1ccc(N(C)C)c2ccccc12)C(=O)N[C@@H](C)C(=O)N[C@@H](CCCN=C(N)N)C(=O)N[C@@H](CCCN=C(N)N)C(=O)N[C@@H](CCCN=C(N)N)C(=O)N[C@@H](CCCN=C(N)N)C(=O)O` (X1-AAARRRR-OH), the half-maximal inhibitory concentration (IC50) in test [1] and in test [2] was above 75 µM throughout.

For `NCCNS(=O)(=O)c1cccc2cnccc12`, the IC50 in test [1] was determined as 7 µM; in test [2], 2 µM.
